Source: ChEMBL document CHEMBL2040727, “Substituted thiazoles VI. Synthesis and antitumor activity of new 2-acetamido- and 2 or 3-propanamido-thiazole analogs” (2012)

Columns and labels:
Type in all cases: functional
MOLT-4 = assay: Growth inhibition of human MOLT4 cells at 10 uM after 48 hrs by coulter counter analysis; settings: MOLT-4, 48 h, read-out: GI
In short: (§1)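 Single-dose NCI 60-line panel screen of test compounds. Cells grown in RPMI 1640 with 10% FBS. Compounds dissolved in DMSO, then diluted in phosphate buffer saline (final DMSO below 1%). Wells run in duplicate at 6 × 10⁴ cells/ml. Controls held PBS and DMSO at matching dilutions. Incubation 48 h at 37 °C under humidified 5% CO2. Cells diluted tenfold in saline and counted by Coulter counter. Percent growth inhibition taken from mean-graph of treated-cell growth.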

RPMI-8226 = assay: Growth inhibition of human RPMI8226 cells at 10 uM after 48 hrs by coulter counter analysis; settings: RPMI-8226, 48 h, read-out: GI; in short: as §1
SR = assay: Growth inhibition of human SR cells at 10 uM after 48 hrs by coulter counter analysis; settings: read-out: GI
In short: (§2)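 Single-dose screen in the NCI 60 cell line panel. Cells grown in RPMI 1640 with 10% FBS. Compounds dissolved in DMSO and diluted in phosphate buffered saline, final DMSO under 1%. Duplicate wells seeded from culture at 6 × 10⁴ cells/ml. Incubated 48 h at 37 °C, humidified, 5% CO2. Cells diluted tenfold in saline and Coulter-counted. Percent growth inhibition computed against PBS/DMSO controls.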

A549 = assay: Growth inhibition of human A549/ATCC cells at 10 uM after 48 hrs by coulter counter analysis; settings: A549, 48 h, read-out: GI; in short: as §1
NCI-H226 = assay: Growth inhibition of human NCI-H226 cells at 10 uM after 48 hrs by coulter counter analysis; settings: NCI-H226, 48 h, read-out: GI; in short: as §1
NCI-H322M = assay: Growth inhibition of human NCI-H322M cells at 10 uM after 48 hrs by coulter counter analysis; settings: read-out: GI; in short: as §1
NCI-H460 = assay: Growth inhibition of human NCI-H460 cells at 10 uM after 48 hrs by coulter counter analysis; settings: NCI-H460, 48 h, read-out: GI; in short: as §1
NCI-H522 = assay: Growth inhibition of human NCI-H522 cells at 10 uM after 48 hrs by coulter counter analysis; settings: NCI-H522, 48 h, read-out: GI; in short: as §1
COLO 205 = assay: Growth inhibition of human COLO205 cells at 10 uM after 48 hrs by coulter counter analysis; settings: COLO 205, 48 h, read-out: GI; in short: as §1
HCC 2998 = assay: Growth inhibition of human HCC2998 cells at 10 uM after 48 hrs by coulter counter analysis; settings: HCC 2998, 48 h, read-out: GI; in short: as §1
HCT-116 = assay: Growth inhibition of human HCT116 cells at 10 uM after 48 hrs by coulter counter analysis; settings: HCT-116, 48 h, read-out: GI; in short: as §1
HCT-15 = assay: Growth inhibition of human HCT15 cells at 10 uM after 48 hrs by coulter counter analysis; settings: HCT-15, 48 h, read-out: GI; in short: as §1
HT-29 = assay: Growth inhibition of human HT-29 cells at 10 uM after 48 hrs by coulter counter analysis; settings: HT-29, 48 h, read-out: GI; in short: as §1
KM12 = assay: Growth inhibition of human KM12 cells at 10 uM after 48 hrs by coulter counter analysis; settings: KM12, 48 h, read-out: GI; in short: as §1
SW-620 = assay: Growth inhibition of human SW620 cells at 10 uM after 48 hrs by coulter counter analysis; settings: SW-620, 48 h, read-out: GI; in short: as §2
SF-268 = assay: Growth inhibition of human SF268 cells at 10 uM after 48 hrs by coulter counter analysis; settings: SF-268, 48 h, read-out: GI; in short: as §1
SF-539 = assay: Growth inhibition of human SF539 cells at 10 uM after 48 hrs by coulter counter analysis; settings: SF-539, 48 h, read-out: GI; in short: as §1
SNB-75 = assay: Growth inhibition of human SNB75 cells at 10 uM after 48 hrs by coulter counter analysis; settings: SNB-75, 48 h, read-out: GI; in short: as §2
LOX IMVI = assay: Growth inhibition of human LOXIMVI cells at 10 uM after 48 hrs by coulter counter analysis; settings: read-out: GI; in short: as §1
M14 = assay: Growth inhibition of human M14 cells at 10 uM after 48 hrs by coulter counter analysis; settings: M14, 48 h, read-out: GI; in short: as §1
MDA-MB-435 = assay: Growth inhibition of human MDA-MB-435 cells at 10 uM after 48 hrs by coulter counter analysis; settings: MDA-MB-435, 48 h, read-out: GI; in short: as §1
SK-MEL-28 = assay: Growth inhibition of human SK-MEL-28 cells at 10 uM after 48 hrs by coulter counter analysis; settings: SK-MEL-28, 48 h, read-out: GI; in short: as §1
SK-MEL-5 = assay: Growth inhibition of human SK-MEL-5 cells at 10 uM after 48 hrs by coulter counter analysis; settings: SK-MEL-5, 48 h, read-out: GI; in short: as §1
IGROV-1 = assay: Growth inhibition of human IGROV1 cells at 10 uM after 48 hrs by coulter counter analysis; settings: IGROV-1, 48 h, read-out: GI; in short: as §1
OVCAR-4 = assay: Growth inhibition of human OVCAR4 cells at 10 uM after 48 hrs by coulter counter analysis; settings: OVCAR-4, 48 h, read-out: GI; in short: as §1
[1] = Growth inhibition of human NCI-ADR-RES cells at 10 uM after 48 hrs by coulter counter analysis; settings: read-out: GI; in short: as §1
786-0 = assay: Growth inhibition of human 786-0 cells at 10 uM after 48 hrs by coulter counter analysis; settings: 786-0, 48 h, read-out: GI; in short: as §1
ACHN = assay: Growth inhibition of human ACHN cells at 10 uM after 48 hrs by coulter counter analysis; settings: read-out: GI; in short: as §1
CAKI-1 = assay: Growth inhibition of human Caki1 cells at 10 uM after 48 hrs by coulter counter analysis; settings: CAKI-1, 48 h, read-out: GI; in short: as §1
RXF 393 = assay: Growth inhibition of human RXF393 cells at 10 uM after 48 hrs by coulter counter analysis; settings: RXF 393, 48 h, read-out: GI; in short: as §1
PC-3 = assay: Growth inhibition of human PC3 cells at 10 uM after 48 hrs by coulter counter analysis; settings: PC-3, 48 h, read-out: GI; in short: as §1
DU-145 = assay: Growth inhibition of human DU145 cells at 10 uM after 48 hrs by coulter counter analysis; settings: DU-145, 48 h, read-out: GI; in short: as §1
MCF7 = assay: Growth inhibition of human MCF7 cells at 10 uM after 48 hrs by coulter counter analysis; settings: MCF7, 48 h, read-out: GI; in short: as §1
MDA-MB-231 = assay: Growth inhibition of human MDA-MB-231 cells at 10 uM after 48 hrs by coulter counter analysis; settings: MDA-MB-231, 48 h, read-out: GI; in short: as §1
[2] = Growth inhibition of human Hs 578T cells at 10 uM after 48 hrs by coulter counter analysis; settings: read-out: GI; in short: as §1
CCRF-CEM = assay: Growth inhibition of human CCRF-CEM cells at 10 uM after 48 hrs by coulter counter analysis; settings: read-out: GI; in short: as §1

Row | Compound | inhibition of growth at 10 µM (MOLT-4) [%] | inhibition of growth at 10 µM (RPMI-8226) [%] | inhibition of growth at 10 µM (SR) [%] | inhibition of growth at 10 µM (A549) [%] | inhibition of growth at 10 µM (NCI-H226) [%] | inhibition of growth at 10 µM (NCI-H322M) [%] | inhibition of growth at 10 µM (NCI-H460) [%] | inhibition of growth at 10 µM (NCI-H522) [%] | inhibition of growth at 10 µM (COLO 205) [%] | inhibition of growth at 10 µM (HCC 2998) [%] | inhibition of growth at 10 µM (HCT-116) [%] | inhibition of growth at 10 µM (HCT-15) [%] | inhibition of growth at 10 µM (HT-29) [%] | inhibition of growth at 10 µM (KM12) [%] | inhibition of growth at 10 µM (SW-620) [%] | inhibition of growth at 10 µM (SF-268) [%] | inhibition of growth at 10 µM (SF-539) [%] | inhibition of growth at 10 µM (SNB-75) [%] | inhibition of growth at 10 µM (LOX IMVI) [%] | inhibition of growth at 10 µM (M14) [%] | other results
1 | CCOC(=O)c1sc(NC(=O)CCN2CCN(C)CC2)nc1C | < 10 | < 10 | 20.3 | < 10 | < 10 | < 10 | < 10 | 12.9 | < 10 | < 10 | < 10 | < 10 | < 10 | < 10 | < 10 | < 10 | < 10 | < 10 | 15.5 | < 10 | inhibition of growth at 10 µM (MDA-MB-435): < 10%; inhibition of growth at 10 µM (SK-MEL-28): < 10%; inhibition of growth at 10 µM (SK-MEL-5): < 10%; inhibition of growth at 10 µM (IGROV-1): < 10%; inhibition of growth at 10 µM (OVCAR-4): < 10%; inhibition of growth at 10 µM [1]: < 10%; inhibition of growth at 10 µM (786-0): < 10%; inhibition of growth at 10 µM (ACHN): < 10%; inhibition of growth at 10 µM (CAKI-1): 12.5%; inhibition of growth at 10 µM (RXF 393): < 10%; inhibition of growth at 10 µM (PC-3): < 10%; inhibition of growth at 10 µM (DU-145): < 10%; inhibition of growth at 10 µM (MCF7): 16.3%; inhibition of growth at 10 µM (MDA-MB-231): < 10%; inhibition of growth at 10 µM [2]: < 10%; inhibition of growth at 10 µM (CCRF-CEM): 96.2%
2 | CN1CCN(CCC(=O)Nc2nc(-c3ccccc3)cs2)CC1 | 35.7 | 11.7 | < 10 | < 10 | 17.4 | < 10 | < 10 | 16.5 | < 10 | < 10 | < 10 | < 10 | < 10 | < 10 | < 10 | < 10 | < 10 | 30.5 | 11.1 | < 10 | inhibition of growth at 10 µM (MDA-MB-435): < 10%; inhibition of growth at 10 µM (SK-MEL-28): < 10%; inhibition of growth at 10 µM (SK-MEL-5): < 10%; inhibition of growth at 10 µM (IGROV-1): 10.6%; inhibition of growth at 10 µM (OVCAR-4): < 10%; inhibition of growth at 10 µM [1]: 13%; inhibition of growth at 10 µM (786-0): < 10%; inhibition of growth at 10 µM (ACHN): < 10%; inhibition of growth at 10 µM (CAKI-1): 15.9%; inhibition of growth at 10 µM (RXF 393): 11.1%; inhibition of growth at 10 µM (PC-3): 10.9%; inhibition of growth at 10 µM (DU-145): < 10%; inhibition of growth at 10 µM (MCF7): 11.8%; inhibition of growth at 10 µM (MDA-MB-231): 11.6%; inhibition of growth at 10 µM [2]: 10.5%; inhibition of growth at 10 µM (CCRF-CEM): 14.4%
